Screening results (PubChem)
Rows were chosen to be rich in hits. Some 2.1% of all compounds tested hit in one or more screens of this group.
FAS-TE inh – FAS thioesterase domain inhibitors, primary screen, biochemical, fluorescence intensity, uHTS; recombinant FAS-TE, OMFH fluorogenic substrate, fluorescence endpoint; 360,000 compounds, 0.67% hits; inhibition, % at 15 µM; Fatty acid synthase (Homo sapiens), P49327;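 active means compounds whose normalised, plate-corrected inhibition of enzyme fluorescence in the single-dose primary screen is 50% or more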;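 further: 0% = DMSO with enzyme and 100% = substrate without enzyme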
Runt-CBFb FRET – inhibitors of RUNX1 Runt–CBFb binding, primary screen, biochemical, FRET, Cerulean-Runt, Venus-CBFb, uHTS | Cerulean-Runt/Venus-CBFb FRET ratio 530/480, 1 h | 220,000 compounds, 0.46% hits | Runt-related transcription factor 1 (Homo sapiens) + Core-binding factor subunit beta … | inhibition, % at 20 µM;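 active means inhibition over about 50% at 20 µM in the single-dose screen, limit read from the data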;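 further: 0% = DMSO wells and 100% = excess unlabeled CBFb competitor control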
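Reagent – Venus-CBFb binding partner, 100 nM · Assay system – Cerulean-tagged RUNX1 Runt domain (FRET donor) fusion protein · Input – 100 nM per protein · Incubation – two 1 h room-temperature incubations shielded from light · Measured by – FRET fluorescence · Medium – Tris buffer pH 7.5 with salts and BSA · Benchmarks – unlabeled CBFb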
RanGTP-Imp inh – inhibitors of RanGTP-importin-beta interaction, primary screen, biochemical, FRET, CFP-Ran, YFP-importin-beta, homogeneous; Ran GTPase (GTP-bound) - importin-beta complex; cell-free CFP-Ran/YFP-importin-beta FRET ratio; inhibition, % (no concentration beside the values); 300,000 compounds, 1.1% hits;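 active means more than half of the replicate wells show a fall in the fluorescence ratio signal beyond about 16%, limit read from the data, passing the limit was not always enough; inconclusive means exactly half of the replicate wells pass the set limit; inactive means fewer than half of replicates pass the limit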;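 further: 0% = DMSO wells and 100% = Ran loaded with GDP instead of GTP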
Calpain2 inh – inhibitors of pig calpain II, primary screen, biochemical, fluorogenic peptide substrate, 1536-well; AID 1236, 2008; inhibition, % at 16 µM; 220,000 compounds, 0.37% hits; purified calpain II, 30 min;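 active means inhibition above about 50%, limit read from the data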
Runt-SMMHC FRET – inhibitors of RUNX1 Runt–CBFb-SMMHC binding, primary screen, biochemical, FRET, Cerulean-Runt, Venus-CBFb-SMMHC, uHTS; Runt-related transcription factor 1 (Homo sapiens) + Core-binding factor subunit beta …; Cerulean-Runt/Venus-CBFb-SMMHC FRET ratio 530/480, 1 h; inhibition, % at 20 µM; 220,000 compounds, 0.74% hits;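 active means mean inhibition across duplicate retests at 20 µM reaching about 50%, limit read from the data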;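 further: 0% = DMSO wells and 100% = wells with excess untagged CBFb-SMMHC; inhibitors lower the FRET ratio by blocking Runt binding to CBFb-SMMHC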
FAS-TE conf – FAS thioesterase domain inhibitors, confirmation, biochemical, fluorescence intensity, single concentration; 2,300 compounds, 45% hits; inhibition, % at 15 µM; AID 624325, 2012; shares compounds with FAS-TE inh; recombinant FAS-TE, OMFH fluorogenic substrate;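 active means compounds inhibiting the enzyme by at least 50% at 15 µM in any one of the replicates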;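 further: 0% = enzyme with DMSO only and 100% = wells lacking enzyme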
* = called active by the depositor.

For O=S(=O)(c1cc(Cl)cc(Cl)c1)N1Cc2cc(-c3ccccc3)ccc2-n2nncc2C1 the results were FAS-TE inh 85.9* and FAS-TE conf 9.5.
Screening COc1ccc(N2C(=O)CC(N3CCC(n4c(=O)[nH]c5ccccc54)CC3)C2=O)cc1 (stereo unspecified) returned FAS-TE inh -5.3, Runt-CBFb FRET 2.3, RanGTP-Imp inh -2.4, Calpain2 inh -25.7 and Runt-SMMHC FRET 2.9.
COc1cc2c(cc1OC)C13CCN4CC5=CCOC6CC(=O)N2C1C6C5CC43 (stereo unspecified) (tested in a mixture with another compound) was read as FAS-TE inh -5.8, Runt-CBFb FRET -0.9, RanGTP-Imp inh -5.1, Calpain2 inh -17.1 and Runt-SMMHC FRET -2.1.
O=c1[nH]c2ccccc2n1C1CCN(Cc2ccc(-c3nc4ccc(F)cc4nc3-c3ccccc3)cc2)CC1 was read as FAS-TE inh 63.1* and FAS-TE conf 9.9.
For O=C1NCN(c2ccccc2)C12CCN(C(c1ccccc1OC(F)(F)F)c1nnnn1-c1ccc3c(c1)OCCO3)CC2 (stereo unspecified) the results were FAS-TE inh 82.1* and FAS-TE conf 29.8.
`CC1([N+](=O)[O-])COP(=O)(Nc2cccc(F)c2)OC1` (stereo unspecified) gave FAS-TE inh -6.8.
For COC(=O)C1=C(c2cccc3c2S(=O)(=O)c2ccccc2-3)C[C@@H]2CC[C@H]1N2C(=O)N1CCc2cc(OC)c(OC)cc2C1 the results were FAS-TE inh 67.7* and FAS-TE conf 31.0.
For COc1ccc2nc(-c3ccc(CN4CCC(n5c(=O)[nH]c6ccccc65)CC4)cc3)c(-c3ccccc3)nc2c1 the results were FAS-TE inh 76.5* and FAS-TE conf 10.9.
For C=CCn1c(=O)c(C=Nc2c(OC)cccc2[N+](=O)[O-])c(O)n(CCCC)c1=O the results were FAS-TE inh 70.4*, Runt-CBFb FRET -7.3, RanGTP-Imp inh inconclusive, Calpain2 inh -6.9, Runt-SMMHC FRET -3.4 and FAS-TE conf 20.0.
For O=c1[nH]c2ccccc2n1C1CCN(Cc2ccc(-c3nc4ccccc4nc3-c3ccccc3)cc2)CC1 the results were FAS-TE inh 61.1* and FAS-TE conf 3.5.
For O=C1C=CC(=O)C2C1C1(Cl)C(Cl)=C(Cl)C2(Cl)C1(Cl)Cl (stereo unspecified) the results were FAS-TE inh 60.4* and FAS-TE conf 57.4*.
Screening S=C1NC2(CCCCC2)NC12CCCCC2 returned FAS-TE inh -3.1, Runt-CBFb FRET 3.3, RanGTP-Imp inh 3.5, Calpain2 inh -0.9 and Runt-SMMHC FRET -0.9.
Screening CN1CCc2nc(SCc3ccccc3Br)c(C#N)cc2C1 returned FAS-TE inh 53.9*, Runt-CBFb FRET 12.6, RanGTP-Imp inh -6.2, Calpain2 inh 28.4, Runt-SMMHC FRET 12.7 and FAS-TE conf 44.6*.
Screening CC(C)C1CN1CC(O)Cn1ccnc1[N+](=O)[O-] (stereo unspecified) returned FAS-TE inh -0.9.
C=CCn1c(=O)c(C=Nc2cccc([N+](=O)[O-])c2)c(O)n(CCCC)c1=O was read as FAS-TE inh 42.5, RanGTP-Imp inh -3.1, Calpain2 inh -7.4 and Runt-SMMHC FRET -41.0.
CCOC(=O)[C@]12Cc3c(cc(OC)c(OC)c3OC)[C@H]1N(C(C)C)C(=O)c1ccccc12 was read as FAS-TE inh 11.6.
S=C(NCCc1ccccc1)N1Cc2cc(Br)ccc2-n2nncc2C1 was read as FAS-TE inh 62.2* and FAS-TE conf 25.5*.
Screening Cc1cccc(CSc2nc3c(cc2C#N)CN(C)CC3)c1 returned FAS-TE inh -5.3, Runt-CBFb FRET 0.1, RanGTP-Imp inh -0.1, Calpain2 inh 3.6 and Runt-SMMHC FRET 3.2.
COC(=O)C1=C(c2cccc3c2S(=O)(=O)c2ccccc2-3)C[C@@H]2CC[C@H]1N2C(=O)N1CCOCC1 was read as FAS-TE inh -4.3.
Screening CN(Cc1cccc(-c2cccnc2)c1)C(=O)Oc1ccc([N+](=O)[O-])cc1 returned FAS-TE inh 51.4* and FAS-TE conf 24.7.
COc1ccc(C2=NS(=O)(=O)N(C)C(C(=O)N3CCC4(CC3)OCCO4)=C2)cc1OC was read as FAS-TE inh -3.8 and RanGTP-Imp inh inconclusive.
Screening COc1ccc(-n2nnnc2C(c2ccccc2)N2CCC3(CC2)C(=O)NCN3c2ccccc2)cc1 (stereo unspecified) returned FAS-TE inh 14.5.
Screening NP(=O)(Oc1ccccc1Cl)Oc1ccccc1Cl returned FAS-TE inh 75.3*, Runt-CBFb FRET 3.2, RanGTP-Imp inh 5.1, Calpain2 inh 1.9, Runt-SMMHC FRET -0.1 and FAS-TE conf 85.2*.
For COc1ccc(-n2nnnc2C(c2ccccc2OC(F)(F)F)N2CCC3(CC2)C(=O)NCN3c2ccccc2)cc1 (stereo unspecified) the results were FAS-TE inh 60.5* and FAS-TE conf 31.1.
`COc1ccc(C(c2nnnn2-c2ccc(OC)cc2)N2CCC3(CC2)C(=O)NCN3c2ccccc2)cc1` (stereo unspecified) gave FAS-TE inh 51.9* and FAS-TE conf 24.3.
`O=NN(CCF)C(=O)NC1CCC(=O)NC1=O` (stereo unspecified) gave FAS-TE inh -2.8.
`Cn1cc(C=C(C#N)C#N)c2ccccc21` gave FAS-TE inh 62.8*, Runt-CBFb FRET -13.6, RanGTP-Imp inh -33.0, Calpain2 inh 2.9, Runt-SMMHC FRET -34.2 and FAS-TE conf -19.6.
